High-throughput results deposited in PubChem by Johns Hopkins Ion Channel Center.
TRPC6 activator: mouse TRPC6 channel activators, primary screen, cell-based, HEK293, membrane potential dye; Short transient receptor potential channel 6 (Mus musculus), Q61143; HEK293-TRPC6 membrane potential dye fluorescence; active compounds read high; B-score at 10 µM; actives 0.13% (n = 310,000);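 active = B-score of the integrated fluorescence ratio above library mean plus 3 SD, and starting fluorescence ratio within library mean plus 5 SD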;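 note: higher score means more depolarization so channel activation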
TRPC6 inh: mouse TRPC6 channel inhibitors, primary screen, cell-based, HEK293, membrane potential dye; Short transient receptor potential channel 6 (Mus musculus), Q61143; ACh-evoked depolarization; active compounds read low; B-score at 10 µM; actives 1.1% (n = 310,000); AID 2553, 2010;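 active = B-score under library mean minus 3 SD, initial fluorescence not abnormally high, positive integrated signal ratio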;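 note: B-score derived from integrated fluorescence ratio over the kinetic read; more negative B-score means stronger inhibition of depolarization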
TRPC4 act: activators of mouse TRPC4 channel, primary screen, Fluo4 calcium, HEK293 TRPC4beta/mu-opioid cells. Short transient receptor potential channel 4 (Mus musculus), Q9QUQ5. Fluo4 calcium fluorescence; active compounds read high. B-score at 10 µM. actives 0.49% (n = 310,000). AID 2237, 2010;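 active = B-score above 5 SD of library B-scores, and initial fluorescence ratio not above library mean plus 5 SD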;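 note: positive B-score marks a calcium rise read as TRPC4 activation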
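System – HEK293 cells stably co-expressing mouse TRPC4beta and mu-opioid receptor · Signal – Fluo4 calcium-sensitive dye fluorescence, kinetic, 1 Hz baseline · Benchmarks – buffer (low) and maximal DAMGO (high) · Read-out – B score of integrated fluorescence ratio per well · Incubation – dye loading 45 min room temperature, 110 s kinetic read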
TRPC4 PAM: positive allosteric modulators of TRPC4, primary screen, cell-based, mouse TRPC4beta, HEK293 mu-opioid, Fluo-4 calcium | B-score at 10 µM | DAMGO EC20, Fluo-4 Ca2+ flux; active compounds read high | Short transient receptor potential channel 4 (Mus musculus), Q9QUQ5 | actives 0.42% (n = 310,000);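 active = B-score of calcium response area above 5 SD of library B-scores, with initial fluorescence ratio within 5 SD of library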;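 note: B-score of integrated fluorescence ratio over time as area under calcium response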
TRPC4 inh: inhibitors of mouse TRPC4 channel, primary screen, Fluo4 calcium, HEK293 TRPC4beta/mu-opioid cells | actives 0.39% (n = 300,000) | B-score at 10 µM | DAMGO-evoked Fluo4 calcium flux; active compounds read low | Short transient receptor potential channel 4 (Mus musculus), Q9QUQ5;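 active = B-score over 3 SD under the library average, no early fluorescence shift, positive overall ratio signal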
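Material: HEK293 cells with stable TRPC4beta plus mu-opioid receptor expression; probe or stimulus: DAMGO in two steps, submaximal then maximal; technique: Fluo4 calcium fluorescence by kinetic imaging, 5 s 1 Hz baseline; measure: integrated fluorescence ratio relative to baseline, converted to per-well B score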
Numbers without * were called inactive; i = inactive. The list is not random: actives were taken first. Their share in the collection is about 2.3%.

SMILES	TRPC6 activator	TRPC6 inh	TRPC4 act	TRPC4 PAM	TRPC4 inh
C=Cn1ccnc1CC(O)c1ccc(OC)cc1 (stereo unspecified)	i	i	i	i	i
Cc1cc(=O)n2nc(N3CCCC(C(=O)Nc4ccc(C)c(C)c4)C3)sc2n1 (stereo unspecified)	i	i	i	i	i
CN(C)C(=O)COc1ccc2c(-c3ccccc3)cc(=O)oc2c1	i	i	i	i	i
CCOC(=O)c1c(NC(=O)COC(=O)Cc2c[nH]c3ccccc23)sc(C(=O)N(C)C)c1C	i	i	175*	53*	i
CC(=O)c1ccccc1OCCCCN1CCCCC1	i	i	i	i	i
Cc1cccc(-n2ccnc2CN2CCC(CO)(Cc3ccccc3)CC2)c1	i	i	i	i	-7*
COc1ccc(C(=O)NNC(=S)NC(=O)C(C)(C)C)cc1	i	i	225*	i	i
COc1ccccc1Oc1nc(C)c(C(C)=O)cc1C#N	i	i	i	12*	i
CS(=O)(=O)Nc1ccc(C2=NN(S(C)(=O)=O)C(c3ccc4c(c3)OCO4)C2)cc1 (stereo unspecified)	i	i	i	i	i
Nc1[nH][nH]c(=O)c1N=Nc1cccc(Cl)c1	i	i	i	10*	i
O=C(CC1SC(=O)NC1=O)Nc1ccc(Cl)cc1 (stereo unspecified)	i	i	45*	i	i
O=C(CCC1CCCCC1)NCCN1C2=NC[C@H](Cc3ccccc3)N2C[C@H]1Cc1ccc(O)cc1	i	i	i	i	i
CCCC(=O)c1ccc(N2CCN(C(=O)c3ccccc3Br)CC2)c(F)c1	i	i	i	11*	i
O=c1cc(-c2ccccc2Cl)oc2c(NS(=O)(=O)c3cccs3)ccc(O)c12	i	i	i	i	i
Cc1nnc(SCC(=O)NC2CCCCC2)n(N)c1=O	i	i	i	i	i
CC#CC(=O)N1CCC(Oc2cccc(C(=O)NCc3ccccn3)c2)CC1	i	i	i	i	i
Cc1nc(S/C(=C/c2ccc(-c3cc(Cl)ccc3C)o2)C(=O)O)n[nH]1	i	i	i	i	-6*
CC(C)(C)C(=O)NC(=S)NNC(=O)c1ccc(-c2ccccc2)cc1	i	i	277*	i	i
O=c1c2c(-c3ccccc3)csc2ncn1/N=C/c1ccc(O)c([N+](=O)[O-])c1	i	i	i	i	i
CC(NCc1cc(Br)ccc1OCC(=O)NCc1ccccc1)c1ccccc1 (stereo unspecified)	i	i	61*	i	-8*
CSc1ccc(C(=O)N2CCC(CCC(=O)NCc3ccc(F)cc3)CC2)cc1	i	i	i	i	i
CCCCc1nnc(NC(=O)C2CC(=O)N(Cc3ccccc3)C2)s1 (stereo unspecified)	i	i	i	i	i
O=C(NCc1ccccc1)C12CN(Cc3ccccc3)CC1C(c1cccc([N+](=O)[O-])c1)=NO2 (stereo unspecified)	i	i	i	i	i
CCN(c1ccccc1)S(=O)(=O)c1ccc(Cl)c(NC(=O)CN2CCCCCC2)c1	18*	i	i	i	i
COc1cccc(CNc2ccc([N+](=O)[O-])cc2C)c1	i	i	i	i	i
c1ccc(COc2cccc(CNCc3cccnc3)c2)cc1	i	i	i	i	-6*
Cc1ccc(-n2c(-c3ccccc3)c[n+]3c2CCc2ccccc2-3)c(C)c1	i	-5.5*	i	i	i
CC(C)(C)C(=O)Nc1ccc(S(=O)(=O)N2CCCC2)cc1	i	i	i	i	i
